Experimental data as given in ChEMBL document CHEMBL1155297, “Synthesis, antimicrobial and antioxidant activities of substituted pyrazoles, isoxazoles, pyrimidine and thioxopyrimidine derivatives” (2009).

What was measured:
Type in all cases: functional
Aspergillus niger [1] = assay: Antifungal activity against Aspergillus niger NCIM 596 at 200 ug/disk after 48 hrs by agar disk diffusion method; details: NCIM 596, 48 h, read-out: IZ
Method in brief: (§1)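 Fungal disc diffusion on nutrient agar plates pre-inoculated with each fungus. 6 mm sterile paper discs carried the compound in DMSO at the stated amount per disc. Plates were held at 37 °C, and inhibition-zone diameter was measured after 48 h. Values are the mean of three independent triplicate readings.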

Staphylococcus aureus [2] = assay: Antibacterial activity against Staphylococcus aureus NCIM 5021 at 100 ug/disk after 24 hrs by agar disk diffusion method; details: NCIM 5021, 24 h, read-out: IZ
Method in brief: (§2)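 Agar disc diffusion on nutrient agar plates pre-inoculated with each bacterium. Sterile 6 mm filter-paper discs were moistened with compound in DMSO at the stated per-disc amount. Plates were incubated at 37 °C, and the growth-inhibition zone diameter was read after 24 h. Each determination was run in triplicate, and the mean of three independent readings is reported.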

Proteus vulgaris [3] = assay: Antibacterial activity against Proteus vulgaris NCIM 2027 at 100 ug/disk after 24 hrs by agar disk diffusion method; details: NCIM 2027, 24 h, read-out: IZ; method in brief: as §2
Fusarium solani [4] = assay: Antifungal activity against Fusarium solani NCIM 1330 at 200 ug/disk after 48 hrs by agar disk diffusion method; details: NCIM 1330, 48 h, read-out: IZ; method in brief: as §1
Proteus vulgaris [5] = assay: Antibacterial activity against Proteus vulgaris NCIM 2027 at 200 ug/disk after 24 hrs by agar disk diffusion method; details: NCIM 2027, 24 h, read-out: IZ; method in brief: as §2
Bacillus subtilis [6] = assay: Antibacterial activity against Bacillus subtilis NCIM 2063 at 200 ug/disk after 24 hrs by agar disk diffusion method; details: NCIM 2063, 24 h, read-out: IZ; method in brief: as §2
Klebsiella pneumoniae [7] = assay: Antibacterial activity against Klebsiella pneumoniae NCIM 2957 at 100 ug/disk after 24 hrs by agar disk diffusion method; details: NCIM 2957, 24 h, read-out: IZ; method in brief: as §2
Klebsiella pneumoniae [8] = assay: Antibacterial activity against Klebsiella pneumoniae NCIM 2957 at 200 ug/disk after 24 hrs by agar disk diffusion method; details: NCIM 2957, 24 h, read-out: IZ; method in brief: as §2
Curvularia lunata [9] = assay: Antifungal activity against Curvularia lunata NCIM 716 at 100 ug/disk after 48 hrs by agar disk diffusion method; details: NCIM 716, 48 h, read-out: IZ; method in brief: as §1
Fusarium solani [10] = assay: Antifungal activity against Fusarium solani NCIM 1330 at 100 ug/disk after 48 hrs by agar disk diffusion method; details: NCIM 1330, 48 h, read-out: IZ; method in brief: as §1
Staphylococcus aureus [11] = assay: Antibacterial activity against Staphylococcus aureus NCIM 5021 at 200 ug/disk after 24 hrs by agar disk diffusion method; details: NCIM 5021, 24 h, read-out: IZ; method in brief: as §2
[12] = test system: Radical scavenging activity; assay: Antioxidant activity assessed as DPPH free radical scavenging activity at 100 uM after 20 mins
Method in brief: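 DPPH scavenging: compound solutions were added to DPPH in dioxane/ethanol and kept at ambient temperature for 20 min. Absorbance was read at 517 nm. The test–control difference was expressed as percent DPPH radical scavenging.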

Curvularia lunata [13] = assay: Antifungal activity against Curvularia lunata NCIM 716 at 200 ug/disk after 48 hrs by agar disk diffusion method; details: NCIM 716, 48 h, read-out: IZ; method in brief: as §1
Aspergillus niger [14] = assay: Antifungal activity against Aspergillus niger NCIM 596 at 100 ug/disk after 48 hrs by agar disk diffusion method; details: NCIM 596, 48 h, read-out: IZ; method in brief: as §1
Bacillus subtilis [15] = assay: Antibacterial activity against Bacillus subtilis NCIM 2063 at 100 ug/disk after 24 hrs by agar disk diffusion method; details: NCIM 2063, 24 h, read-out: IZ; method in brief: as §2
[16] = Antioxidant activity assessed as nitric oxide production at 100 uM after 120 mins by Griess reagent method
Method in brief: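 Nitric oxide assay with Griess read-out. At intervals, 0.5 ml of incubation solution was mixed with 0.5 ml Griess reagent (1% sulfanilamide, 0.1% N-naphthylethylenediamine dihydrochloride, 2% o-phosphoric acid in water). The control received an equal amount of solvent and was handled identically.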

Row | Compound | zone of inhibition at 200 µg/disc (Aspergillus niger [1]) | zone of inhibition at 100 µg/disc (Staphylococcus aureus [2]) | zone of inhibition at 100 µg/disc (Proteus vulgaris [3]) | zone of inhibition at 200 µg/disc (Fusarium solani [4]) | zone of inhibition at 200 µg/disc (Proteus vulgaris [5]) | zone of inhibition at 200 µg/disc (Bacillus subtilis [6]) | zone of inhibition at 100 µg/disc (Klebsiella pneumoniae [7]) | zone of inhibition at 200 µg/disc (Klebsiella pneumoniae [8]) | zone of inhibition at 100 µg/disc (Curvularia lunata [9]) | zone of inhibition at 100 µg/disc (Fusarium solani [10]) | zone of inhibition at 200 µg/disc (Staphylococcus aureus [11]) | inhibition [12] | zone of inhibition at 200 µg/disc (Curvularia lunata [13]) | zone of inhibition at 100 µg/disc (Aspergillus niger [14]) | zone of inhibition at 100 µg/disc (Bacillus subtilis [15]) | inhibition [16]
1 | NC1=NC(=O)N=C(N)C1C(CC(=O)c1ccccc1)C(=O)c1ccccc1 (centres undefined) | 17 mm | 11 mm | 12 mm | 16 mm | 14 mm | 15 mm | 11 mm | 12 mm | 16 mm | 13 mm | 14 mm | 24.7% | 20 mm | 14 mm | 16 mm | 26.8%
2 | NC1=NC(=S)N=C(N)C1C(CC(=O)c1ccccc1)C(=O)c1ccccc1 (centres undefined) | 19 mm | 22 mm | 17 mm | 20 mm | 19 mm | 24 mm | 19 mm | 21 mm | 19 mm | 16 mm | 24 mm | 37.8% | 22 mm | 14 mm | 23 mm | 35.7%
3 | NC1=NC(=O)N=C(N)C1C(CS(=O)(=O)c1ccccc1)S(=O)(=O)c1ccccc1 (centres undefined) | 18 mm | 18 mm | 14 mm | 19 mm | 16 mm | 19 mm | 16 mm | 18 mm | 18 mm | 14 mm | 20 mm | 28.8% | 21 mm | 15 mm | 16 mm | 29.7%
4 | Cc1ccc(S(=O)(=O)CC(C2C(=N)ON=C2N)S(=O)(=O)c2ccc(C)cc2)cc1 (centres undefined) | 29 mm | 26 mm | 24 mm | 31 mm | 25 mm | 29 mm | 25 mm | 27 mm | 28 mm | 28 mm | 27 mm | 80.8% | 30 mm | 26 mm | 26 mm | 81.5%
5 | CN1C(=N)C(C(CC(=O)c2ccccc2)C(=O)c2ccccc2)C(=N)N(C)C1=O (centres undefined) | 16 mm | 10 mm | 6 mm | 13 mm | 8 mm | 11 mm | 7 mm | 9 mm | 13 mm | 11 mm | 13 mm | 23.8% | 15 mm | 12 mm | 9 mm | 22.6%
6 | CN1C(=N)C(C(CC(=O)c2ccc(Cl)cc2)C(=O)c2ccc(Cl)cc2)C(=N)N(C)C1=O (centres undefined) | 13 mm | 12 mm | 9 mm | 16 mm | 11 mm | 13 mm | 9 mm | 10 mm | 13 mm | 14 mm | 14 mm | 29.9% | 15 mm | 11 mm | 11 mm | 28.2%
7 | Cc1ccc(S(=O)(=O)CC(C2C(=N)N(C)C(=O)N(C)C2=N)S(=O)(=O)c2ccc(C)cc2)cc1 (centres undefined) | 13 mm | 11 mm | 8 mm | 14 mm | 10 mm | 14 mm | 9 mm | 11 mm | 13 mm | 11 mm | 13 mm | 24.8% | 16 mm | 10 mm | 12 mm | 24.6%
8 | Cc1ccc(S(=O)(=O)CC(C2C(N)=NC(=S)N=C2N)S(=O)(=O)c2ccc(C)cc2)cc1 (centres undefined) | 20 mm | 21 mm | 20 mm | 21 mm | 20 mm | 22 mm | 19 mm | 21 mm | 21 mm | 19 mm | 24 mm | 38.7% | 23 mm | 17 mm | 20 mm | 39.9%
9 | NC1=NC(=S)N=C(N)C1C(CS(=O)(=O)c1ccccc1)S(=O)(=O)c1ccccc1 (centres undefined) | 19 mm | 22 mm | 19 mm | 20 mm | 21 mm | 26 mm | 21 mm | 23 mm | 19 mm | 18 mm | 25 mm | 46.9% | 22 mm | 16 mm | 23 mm | 45.8%
